According to ChEMBL document CHEMBL1142242, “Indanylacetic acid derivatives carrying 4-thiazolyl-phenoxy tail groups, a new class of potent PPAR alpha/gamma/delta pan agonists: synthesis, structure-activity relationship, and in vivo efficacy” (J Med Chem, 2007):

Experiments:
[1] = molecular target: T1, Peroxisome proliferator-activated receptor alpha (Homo sapiens, UniProt Q07869); test: Agonist activity at human PPAR alpha by FRET assay; format: functional
T1 sequence (Q07869 whole entry): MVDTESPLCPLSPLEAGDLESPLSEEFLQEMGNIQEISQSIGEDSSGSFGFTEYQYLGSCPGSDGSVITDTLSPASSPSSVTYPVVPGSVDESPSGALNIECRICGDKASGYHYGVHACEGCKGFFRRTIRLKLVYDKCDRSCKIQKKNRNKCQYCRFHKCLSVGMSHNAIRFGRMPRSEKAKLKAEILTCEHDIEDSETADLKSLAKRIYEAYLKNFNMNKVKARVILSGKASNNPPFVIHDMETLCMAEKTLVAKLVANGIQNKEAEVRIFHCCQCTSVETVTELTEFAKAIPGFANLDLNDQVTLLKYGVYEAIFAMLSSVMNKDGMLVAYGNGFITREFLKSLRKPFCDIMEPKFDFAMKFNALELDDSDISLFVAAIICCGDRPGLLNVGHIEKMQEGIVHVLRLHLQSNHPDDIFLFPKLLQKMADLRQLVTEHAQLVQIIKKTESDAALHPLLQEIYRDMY
In short: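 Human PPARα ligand binding domain (GST-tagged) association with biotin-labeled co-activator CBP; Eu-labeled anti-GST antibody and streptavidin-APC; incubated 2 h at rt in buffer with or without compound; fluorescence read at 615 or 655 nm emission, 340 nm excitation.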

[2] = molecular target: T2, Peroxisome proliferator-activated receptor delta (Homo sapiens, UniProt Q03181); test: Agonist activity at human PPAR delta by FRET assay; format: functional
T2 sequence (Q03181 whole entry): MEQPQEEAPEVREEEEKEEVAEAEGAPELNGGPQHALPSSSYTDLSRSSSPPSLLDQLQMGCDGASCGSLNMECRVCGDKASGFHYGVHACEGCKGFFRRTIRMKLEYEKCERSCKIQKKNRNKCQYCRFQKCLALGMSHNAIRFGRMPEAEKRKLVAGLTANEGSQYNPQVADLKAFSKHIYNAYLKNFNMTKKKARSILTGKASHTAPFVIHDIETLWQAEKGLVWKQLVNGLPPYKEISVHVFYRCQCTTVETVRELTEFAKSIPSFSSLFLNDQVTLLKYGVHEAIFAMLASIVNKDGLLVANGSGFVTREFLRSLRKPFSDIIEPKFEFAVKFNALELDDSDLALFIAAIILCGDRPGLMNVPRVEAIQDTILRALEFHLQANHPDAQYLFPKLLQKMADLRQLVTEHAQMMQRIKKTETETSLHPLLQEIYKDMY

[3] = molecular target: T3, Peroxisome proliferator-activated receptor gamma (Mus musculus, UniProt P37238); test: Agonist activity at PPAR gamma in mouse 3T3L1 cells assessed as increase in insulin receptor by IRBA; format: functional, cell-based, 3T3-L1
T3 sequence (P37238 whole entry): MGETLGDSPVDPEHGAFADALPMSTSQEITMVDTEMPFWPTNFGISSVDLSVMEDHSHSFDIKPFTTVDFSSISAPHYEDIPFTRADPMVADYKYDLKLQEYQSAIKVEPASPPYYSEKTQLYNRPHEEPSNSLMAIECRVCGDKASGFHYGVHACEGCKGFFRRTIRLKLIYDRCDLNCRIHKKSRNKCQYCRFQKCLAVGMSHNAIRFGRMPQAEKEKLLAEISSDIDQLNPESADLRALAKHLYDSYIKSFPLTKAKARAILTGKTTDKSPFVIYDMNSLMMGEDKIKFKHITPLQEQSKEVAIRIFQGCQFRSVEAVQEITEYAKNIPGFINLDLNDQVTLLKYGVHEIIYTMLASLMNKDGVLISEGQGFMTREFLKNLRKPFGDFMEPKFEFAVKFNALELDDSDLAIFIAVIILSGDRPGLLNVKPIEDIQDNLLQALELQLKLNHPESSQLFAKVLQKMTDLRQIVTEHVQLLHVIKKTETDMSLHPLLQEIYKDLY

Row | Compound | EC50 [1] | EC50 [2] | EC50 [3]
1 | CCc1csc(-c2ccc(OCCCOc3ccc4c(c3)CC[C@H]4CC(=O)O)cc2)n1 | 1280 nM | 4.4 nM | 874 nM
2 | COc1cc(-c2nc3c(s2)CCCO3)ccc1OCCCOc1ccc2c(c1)CC[C@H]2CC(=O)O | 328 nM | 1.3 nM | 181 nM
3 | Cc1cccc(-c2ccc(OCCCOc3ccc4c(c3)CC[C@H]4CC(=O)O)cc2)n1 | 5260 nM | 2.2 nM | 550 nM
4 | Cc1c(OCCCOc2ccc3c(c2)CC[C@H]3CC(=O)O)ccc2[nH]ccc12 | > 10000 nM | 286 nM | 6850 nM
5 | CC(=O)Nc1cc(-n2ccnn2)ccc1OCCCOc1ccc2c(c1)CC[C@H]2CC(=O)O | 9200 nM | – | 5600 nM
6 | CCOc1ccc(OCCCOc2ccc3c(c2)CC[C@H]3CC(=O)O)cc1 | > 10000 nM | 6.6 nM | 940 nM
7 | CCCc1cc(Oc2ccccc2)ccc1OCCCOc1ccc2c(c1)CC[C@H]2CC(=O)O | > 10000 nM | 1.9 nM | –
8 | CCCc1cc(-c2nc(C)c(C(C)=O)s2)ccc1OCCCOc1ccc2c(c1)CC[C@H]2CC(=O)O | 175 nM | 18 nM | 17 nM
9 | Cc1cc(-c2nc(C(F)(F)F)ns2)ccc1OCCCOc1ccc2c(c1)CC[C@H]2CC(=O)O | 520 nM | 3.4 nM | 158 nM
10 | CCCc1c(OCCCOc2ccc3c(c2)CC[C@H]3CC(=O)O)ccc2c1ccn2C | > 10000 nM | 29 nM | > 10000 nM
11 | COc1csc(-c2ccc(OCCCOc3ccc4c(c3)CC[C@H]4CC(=O)O)c(OC)c2)n1 | 755 nM | 3 nM | 69 nM
12 | CCOc1cc(C)ccc1OCCCOc1ccc2c(c1)CC[C@H]2CC(=O)O | > 10000 nM | 2.2 nM | 1240 nM
13 | CCCc1cc(C(F)(F)F)ccc1OCCCOc1ccc2c(c1)CC[C@H]2CC(=O)O | 1140 nM | 1.6 nM | –
14 | CCCc1ccccc1OCCCOc1ccc2c(c1)CC[C@H]2CC(=O)O | > 10000 nM | 2.4 nM | 1520 nM
15 | CCOc1nc(-c2ccc(OCCCOc3ccc4c(c3)CC[C@H]4CC(=O)O)c(OC)c2)sc1C | 150 nM | 6 nM | 177 nM
16 | COc1cc(-c2nc(C)cs2)ccc1OCCCOc1ccc2c(c1)CC[C@H]2CC(=O)O | 268 nM | 2.7 nM | 960 nM
17 | O=C(O)C[C@@H]1CCc2cc(OCCCOc3ccc(-c4ccoc4)cc3)ccc21 | 3270 nM | 3.8 nM | 4100 nM
18 | O=C(O)C[C@@H]1CCc2cc(OCCCOc3ccc(-c4cncnc4)cc3)ccc21 | 7280 nM | 11 nM | 970 nM
19 | COc1cc(-c2nc3c(s2)CCC3)ccc1OCCCOc1ccc2c(c1)CC[C@H]2CC(=O)O | 53 nM | 4.1 nM | 116 nM
20 | COc1cc(-c2nc3ccccc3s2)ccc1OCCCOc1ccc2c(c1)CC[C@H]2CC(=O)O | 526 nM | 5.2 nM | –
21 | Cn1ccc2cc(OCCCOc3ccc4c(c3)CC[C@H]4CC(=O)O)ccc21 | 6700 nM | 40 nM | 1030 nM
22 | O=C(O)C[C@@H]1CCc2cc(OCCCOc3ccc4[nH]ccc4c3)ccc21 | > 10000 nM | 24 nM | 1800 nM
23 | CCCc1cc(C#N)ccc1OCCCOc1ccc2c(c1)CC[C@H]2CC(=O)O | 3950 nM | 25 nM | 570 nM
24 | CCOc1csc(-c2ccc(OCCCOc3ccc4c(c3)CC[C@H]4CC(=O)O)c(OC)c2)n1 | 1350 nM | 3.4 nM | 920 nM
25 | Cc1noc2cc(OCCCOc3ccc4c(c3)CC[C@H]4CC(=O)O)ccc12 | > 10000 nM | 16 nM | 3660 nM
26 | O=C(O)C[C@@H]1CCc2cc(OCCCOc3ccc(-c4ccc5cc[nH]c5c4)cc3)ccc21 | 6600 nM | 1.5 nM | 740 nM

Row | Compound | EC50 [1] | EC50 [2] | EC50 [3]
27 | CCc1ccc(OCCCOc2ccc3c(c2)CC[C@H]3CC(=O)O)c(OC)c1 | 700 nM | 2.7 nM | 1650 nM
28 | COc1ccc(OCCCOc2ccc3c(c2)CC[C@H]3CC(=O)O)cc1 | > 10000 nM | 6.7 nM | 3000 nM
29 | Cc1nc(-c2ccc(OCCCOc3ccc4c(c3)CC[C@H]4CC(=O)O)cc2)sc1C(=O)O | 10000 nM | 218 nM | 312 nM
30 | Cc1ccc(OCCCOc2ccc3c(c2)CC[C@H]3CC(=O)O)c(C)c1 | 9360 nM | 4.6 nM | 2180 nM
31 | CCCc1cc(-c2nc(C)c(C(=O)N(C)C)s2)ccc1OCCCOc1ccc2c(c1)CC[C@H]2CC(=O)O | 140 nM | 4.4 nM | 17 nM
32 | CCCc1cc(-c2nc(OCC)c(C)s2)ccc1OCCCOc1ccc2c(c1)CC[C@H]2CC(=O)O | 61 nM | 3.2 nM | 34 nM
33 | COc1cc(C#N)ccc1OCCCOc1ccc2c(c1)CC[C@H]2CC(=O)O | 7500 nM | 14 nM | 700 nM
34 | CCCc1cc(-c2nccs2)ccc1OCCCOc1ccc2c(c1)CC[C@H]2CC(=O)O | 111 nM | 1.6 nM | 48 nM
35 | Cc1cc2cc(OCCCOc3ccc4c(c3)CC[C@H]4CC(=O)O)ccc2[nH]1 | > 10000 nM | 67 nM | 3650 nM
36 | O=C(O)C[C@@H]1CCc2cc(OCCCOc3ccc(-n4cnnc4)cc3Cl)ccc21 | 6850 nM | 2230 nM | 8700 nM
37 | COc1cc(-c2nc(C)c(C(=O)N(C)C)s2)ccc1OCCCOc1ccc2c(c1)CC[C@H]2CC(=O)O | 803 nM | 2.1 nM | –
38 | Cc1ccc(OCCCOc2ccc3c(c2)CC[C@H]3CC(=O)O)cc1C | > 10000 nM | 67 nM | > 10000 nM
39 | CCOc1csc(-c2ccc(OCCCOc3ccc4c(c3)CC[C@H]4CC(=O)O)cc2)n1 | 100 nM | 1.2 nM | 753 nM
40 | COc1cc(-c2nc(C)c(C)s2)ccc1OCCCOc1ccc2c(c1)CC[C@H]2CC(=O)O | 83 nM | 4 nM | 33 nM
41 | COc1cccc(OCCCOc2ccc3c(c2)CC[C@H]3CC(=O)O)c1 | > 10000 nM | 117 nM | –
42 | O=C(O)C[C@@H]1CCc2cc(OCCCOc3ccc(-c4ccc(C(F)(F)F)cn4)cc3)ccc21 | 2900 nM | 0.95 nM | 1800 nM
43 | CCc1csc(-c2ccc(OCCCOc3ccc4c(c3)CC[C@H]4CC(=O)O)c(OC)c2)n1 | 254 nM | 2.5 nM | 65 nM
44 | CCCc1cc(-c2nc(CC(=O)O)cs2)ccc1OCCCOc1ccc2c(c1)CC[C@H]2CC(=O)O | 2480 nM | 4.6 nM | 27 nM
45 | CCCc1cc(-c2nc(CO)c(C(=O)O)s2)ccc1OCCCOc1ccc2c(c1)CC[C@H]2CC(=O)O | 6490 nM | 12 nM | 891 nM
46 | C=CCc1c(OCCCOc2ccc3c(c2)CC[C@H]3CC(=O)O)ccc2[nH]ccc12 | > 10000 nM | 18 nM | 3300 nM
47 | CCCc1c(OCCCOc2ccc3c(c2)CC[C@H]3CC(=O)O)ccc2c(C)noc12 | > 10000 nM | 2.1 nM | 173 nM
48 | N#Cc1ccc(OCCCOc2ccc3c(c2)CC[C@H]3CC(=O)O)cc1 | 5700 nM | 7.3 nM | 637 nM
49 | O=C(O)C[C@@H]1CCc2cc(OCCCOc3ccc(C(F)(F)F)cc3)ccc21 | 1610 nM | 4.2 nM | 5580 nM
50 | O=C(O)C[C@@H]1CCc2cc(OCCCOc3ccc(-n4cncn4)cc3)ccc21 | > 10000 nM | – | –
51 | O=C(O)C[C@@H]1CCc2cc(OCCCOc3ccc(-c4ccccc4)cc3)ccc21 | > 10000 nM | 43 nM | –
52 | COc1cc(-c2nccs2)ccc1OCCCOc1ccc2c(c1)CC[C@H]2CC(=O)O | 255 nM | – | 374 nM
